We go through 13 compounds from ChEMBL document CHEMBL2177084, “Discovery of salermide-related sirtuin inhibitors: binding mode studies and antiproliferative effects in cancer cells including cancer stem cells” (J Med Chem, 2012).

The subject of assay [1] is U-937. The experiment in a line: Induction of apoptosis in human U937 cells at 5 uM after 45 hrs by flow cytometry. Format: functional, cell-based. The gist of the method:
(§1)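 Apoptosis was taken as the pre-G1 peak after propidium iodide staining in hypotonic citrate/Triton buffer (30 min, dark) and flow cytometry. Triplicate experiments.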
In general terms: A flow cytometer gives signals particle by particle.

In assay [2] the test system is MOLT-4. In words: Antiproliferative activity against human MOLT4 cells at 100 uM after 24 to 72 hrs by MTT assay. Format: functional, cell-based. The gist of the method: (§2)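 Cells exposed to compound for 24, 48 and 72 h; growth inhibition read by MTT and expressed as percentage antiproliferative activity.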
Background: Tetrazolium dyes change colour on reduction, which living cells bring about.

For assay [3], the target named is T1, NAD-dependent protein deacetylase sirtuin-1 (Homo sapiens) (UniProt Q96EB6).
T1 sequence (whole entry): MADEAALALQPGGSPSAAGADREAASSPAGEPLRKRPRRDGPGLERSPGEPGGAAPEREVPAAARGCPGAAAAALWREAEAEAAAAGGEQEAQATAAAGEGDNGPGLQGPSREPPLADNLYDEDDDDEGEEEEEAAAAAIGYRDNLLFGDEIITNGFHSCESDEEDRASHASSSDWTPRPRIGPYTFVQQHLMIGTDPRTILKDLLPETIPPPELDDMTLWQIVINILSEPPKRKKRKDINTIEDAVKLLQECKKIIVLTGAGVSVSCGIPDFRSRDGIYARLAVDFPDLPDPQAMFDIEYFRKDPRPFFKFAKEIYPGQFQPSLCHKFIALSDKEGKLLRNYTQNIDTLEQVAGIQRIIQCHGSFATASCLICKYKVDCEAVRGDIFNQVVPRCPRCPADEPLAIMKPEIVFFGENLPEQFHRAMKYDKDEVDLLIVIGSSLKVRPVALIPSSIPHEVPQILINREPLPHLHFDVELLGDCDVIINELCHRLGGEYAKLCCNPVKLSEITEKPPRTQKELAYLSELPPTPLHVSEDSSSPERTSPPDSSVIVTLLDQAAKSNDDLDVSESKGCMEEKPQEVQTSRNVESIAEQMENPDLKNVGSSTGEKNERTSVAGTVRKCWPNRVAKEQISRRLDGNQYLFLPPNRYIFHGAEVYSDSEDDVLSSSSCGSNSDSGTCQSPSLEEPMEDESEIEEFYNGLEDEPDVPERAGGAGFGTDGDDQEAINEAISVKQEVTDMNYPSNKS
In words: Inhibition of human N-terminal GST-tagged SIRT1 expressed in Escherichia coli using Arg-His- Lys-Lys(Ac) as substrate after 1 hr by Fluor de Lys fluorescence based assay. The procedure, abridged: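 Recombinant full-length human sirtuin expressed in E. coli was incubated 1 h at 37 °C with p53-derived AMC-conjugated acetyl-peptide (SIRT1: Arg-His-Lys-Lys(Ac); SIRT2: Gln-Pro-Lys-Lys(Ac); […]) and NAD+ ([…]). The reaction was stopped and developed with developer containing 2 mM nicotinamide, and fluorescence read at ex 360/em 460 nm. Compound fluorescence was subtracted using an enzyme-free counter assay. Triplicate.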

Assay [4] relates to U-937. The experiment in a line: Induction of apoptosis in human U937 cells at 50 uM after 45 hrs by flow cytometry. In kind it is functional, cell-based. The gist of the method: as §1
For assay [5], the system named is MOLT-4. The experiment in a line: Antiproliferative activity against human MOLT4 cells at 25 uM after 24 to 72 hrs by MTT assay. Format: functional, cell-based. The gist of the method: as §2
Assay [6] relates to U-937. The experiment in a line: Induction of apoptosis in human U937 cells after 45 hrs by flow cytometry. In kind it is functional. Also on record: concentration or dose not given beside the values. The note with it: in the assay text read “after 40 hrs” for “after 45 hrs”. The gist of the method: as §1
Assay [7] deals with U-937. The experiment in a line: Cell cycle arrest in human U937 cells assessed as accumulation at G1 phase at 25 uM after 40 hrs by flow cytometry. In kind it is functional, cell-based.
Assay [8] in a line: Cytotoxicity against human CRC 1.1 cells after 72 hrs by celltiter-glo luminescent assay. Format: functional. The gist of the method:
(§3)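 Patient-derived CSC spheroids were dissociated, plated at 2000–3000 viable cells, and held 24 h at 37 °C in 5% CO2. They were then treated 72 h with eight 1:3 serial dilutions (0.023–50 μM), with 0.1% DMSO as control, in triplicate. Viability was read by CellTiter-Glo luminescence relative to DMSO, and CC50 was obtained by 4-parameter logistic fit (mean of three experiments).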
In general terms: ATP-based viability assays read luminescence as a measure of living cells.

A short description of assay [9]: Cytotoxicity against human 30P cells after 72 hrs by celltiter-glo luminescent assay. Format: functional. The procedure, abridged:
as §3

Assay [10] concerns U-937. The experiment in a line: Cell cycle arrest in human U937 cells assessed as accumulation at S phase at 25 uM after 40 hrs by flow cytometry. Format: functional, cell-based.
A short description of assay [11]: Cytotoxicity against human 30PT cells after 72 hrs by celltiter-glo luminescent assay. Format: functional. The procedure, abridged:
as §3

Assay [12] deals with RKO. The experiment in a line: Antiproliferative activity against human RKO cells at 50 uM after 24 to 72 hrs by MTT assay. In kind it is functional, cell-based. The gist of the method:
as §2

Assay [13] deals with MDA-MB-231. In words: Antiproliferative activity against human MDA-MB-231 cells at 50 uM after 24 to 72 hrs by MTT assay. In kind it is functional, cell-based. The gist of the method: as §2
Assay [14] in a line: Cytotoxicity against human CRO cells after 72 hrs by celltiter-glo luminescent assay. In kind it is functional. The procedure, abridged: as §3
Assay [15] deals with MOLT-4. The experiment in a line: Antiproliferative activity against human MOLT4 cells at 50 uM after 24 to 72 hrs by MTT assay. In kind it is functional, cell-based. The gist of the method: as §2
Assay [16] has as its system MOLT-4. In words: Antiproliferative activity against human MOLT4 cells at 100 uM by MTT assay. Format: functional, cell-based. To be noted: TDE = time-dependent effect. The gist of the method:
as §2

For orientation: CC50 means the concentration at which the toxic effect on the cells reaches its halfway point.

Calls of active or inactive are those of the source. The rule behind the calls is not given here.

For `CC(NS(=O)(=O)c1ccccc1/N=C/c1c(O)ccc2ccccc12)c1ccccc1` (stereo not given), in [1], the outcome was inactive. The result in assay [2] and in assay [4] was Active. Also, the inhibition entry in assay [3] is “Active”.

As for `CC(CSc1ccccc1/N=C/c1c(O)ccc2ccccc12)c1ccccc1` (stereo not given), in [1], the outcome was inactive. Moreover, the outcome in assay [5] and in [4] was Active.

Consider `CC(CSc1ccc(/N=C/c2c(O)ccc3ccccc23)cc1)c1ccccc1` (stereo not given), for which, in assay [1], the result was inactive. For the same compound, the Activity in assay [6] was found to be 90%. Besides, the result in assay [2] and in [4] was Active.

Regarding `CC(CS(=O)(=O)c1ccc(/N=C/c2c(O)ccc3ccccc23)cc1)c1ccccc1` (stereo not given), the outcome in assay [1] was inactive. The outcome in [2], in [7] and in [4] was Active. Also, the inhibition entry in [3] is “Active”. In addition, the 50% cytotoxic concentration (CC50) in assay [8] was 34 µM; in assay [9], 30.2 µM.

`CC(CS(=O)(=O)c1cccc(/N=C/c2c(O)ccc3ccccc23)c1)c1ccccc1` (stereo not given): the outcome in [1] was inactive. For the same compound, the outcome in assay [4] was Active.

Turning to `CC(NC(=O)c1cccc(/N=C/c2c(O)ccc3ccccc23)c1)c1ccccc1` (stereo not given), the result in [1] was inactive. Besides, the Activity in assay [6] was 47%. In addition, the result in assay [7] and in assay [4] was Active. For the same compound, the inhibition entry in assay [3] was “Active”.

As for `CC(C(=O)Nc1ccccc1/N=C/c1c(O)ccc2ccccc12)c1ccccc1` (stereo not given), the outcome in assay [1] was inactive. In addition, the result in assay [10] and in [4] was Active.

Regarding `CC(CSc1cccc(/N=C/c2c(O)ccc3ccccc23)c1)c1ccccc1` (stereo not given), the CC50 in assay [11] is 15.6 µM; in [14], 14.5 µM; in [8], 20 µM; in assay [9] it was 15.5 µM. Moreover, the result in [12], in [13], in assay [5], in assay [4] and in assay [15] was Active. The result in [1] was inactive.

As for `CC(NC(=O)c1ccc(/N=C/c2c(O)ccc3ccccc23)cc1)c1ccccc1` (stereo not given), in assay [1], the outcome was inactive. For the same compound, the outcome in assay [5], in [2], in assay [7] and in [4] was Active. Moreover, the Activity in assay [6] is 47%; in assay [16], “tde”. In addition, in assay [3], the inhibition result is “Active”.

For the compound `CC(NS(=O)(=O)c1cccc(/N=C/c2c(O)ccc3ccccc23)c1)c1ccccc1` (stereo not given), the outcome in assay [1] was inactive. The outcome in assay [10] and in assay [4] was Active.

As to `CC(C[S+]([O-])c1ccc(/N=C/c2c(O)ccc3ccccc23)cc1)c1ccccc1` (stereo not given), the outcome in [1] was inactive. Moreover, the result in assay [2] and in assay [4] was Active. Moreover, the Activity result in [16] is “tde”.

As to `CC(NS(=O)(=O)c1ccc(/N=C/c2c(O)ccc3ccccc23)cc1)c1ccccc1` (stereo not given), the result in assay [1] was inactive. For the same compound, the result in assay [2] and in [4] was Active.

On to `CC(NC(=O)c1ccccc1/N=C/c1c(O)ccc2ccccc12)c1ccccc1` (stereo not given) [SIRTINOL], for which, in assay [1], the outcome was inactive. The Activity in assay [6] is on record as 47%. The inhibition entry in assay [3] was “Active”. The result in assay [4] was Active.
